Reference: ChEMBL document CHEMBL1135761, “Discovery of further pyrrolidine trans-lactams as inhibitors of human neutrophil elastase (HNE) with potential as development candidates and the crystal structure of HNE complexed with an inhibitor (GW475151)” (J Med Chem, 2002)

Tests used:
[1] = Pharmacokinetic parameter clearance in dog was reported in Cassette dosage; format: ADME, organism-based, Canis lupus familiaris; details: plasma, read-out: Clp
Method in brief: (§1)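 Dog cassette: the set of compounds was given intravenously into the femoral vein to a beagle dog at 0.2 mg/kg body weight per compound. Jugular blood was sampled from 5 min to 24 h postdose. Plasma was prepared by solid phase extraction, then analysed by HPLC with single ion monitoring MS using 0.1% formic acid in water:methanol (70:30).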

[2] = Pharmacokinetic parameter Varea in dog was reported in Cassette dosage; format: ADME, organism-based, Canis lupus familiaris; details: in vivo, read-out: Varea; method in brief: as §1
[3] = Half life time in dog was reported in cassette dosage; format: ADME, organism-based, Canis lupus familiaris; details: in vivo; method in brief: as §1
[4] = Half life time in dog was reported in Discrete dosage; format: ADME, organism-based, Canis lupus familiaris; details: in vivo
[5] = Pharmacokinetic parameter Varea in dog was reported in Discrete dosage; format: ADME, organism-based, Canis lupus familiaris; details: in vivo, read-out: Varea
[6] = Pharmacokinetic parameter clearance in dog was reported in Discrete dosage; format: ADME, organism-based, Canis lupus familiaris; details: plasma, read-out: Clp
[7] = Pharmacokinetic parameter Tmax was reported in rat after oral administration; format: ADME, organism-based; details: in vivo
Method in brief: (§2)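 Rats were dosed with the hydrochloride salt at 2 mg/kg intravenously and orally. Plasma pharmacokinetic parameters were derived from each route, and F was taken from the oral versus intravenous exposure. Some rat data were normalized from a 2.4 to a 2 mg/kg dose.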

[8] = molecular target: T1, Neutrophil elastase (Homo sapiens) (UniProt P08246); details: Canis lupus familiaris; 2 mg/kg
T1 sequence (whole entry): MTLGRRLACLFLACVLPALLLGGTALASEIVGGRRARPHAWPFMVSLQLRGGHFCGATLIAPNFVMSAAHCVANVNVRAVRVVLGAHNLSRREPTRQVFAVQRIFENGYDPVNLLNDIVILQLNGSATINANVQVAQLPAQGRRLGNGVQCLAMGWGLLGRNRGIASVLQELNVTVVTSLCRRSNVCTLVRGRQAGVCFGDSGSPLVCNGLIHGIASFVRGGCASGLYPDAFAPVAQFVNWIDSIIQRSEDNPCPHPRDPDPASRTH

[9] = Oral bioavailability in dog; format: ADME, organism-based, Canis lupus familiaris; details: in vivo
[10] = pharmacokinetic parameter volume of distribution (Vd) was reported in dog after intravenous administration; format: ADME, organism-based, Canis lupus familiaris; details: in vivo, read-out: Vd area
[11] = Pharmacokinetic parameter Cmax was reported after in rat oral administration; format: ADME, organism-based; parameters: route oral; details: in vivo; method in brief: as §2
[12] = half life was reported in rat after intravenous administration; format: ADME, organism-based; details: in vivo; method in brief: as §2
Cathepsin G = molecular target: T2, Cathepsin G (Homo sapiens, UniProt P08311); experiment: The compound was evaluated for its inhibitory activity against cathepsin G using selectivity assay
T2 sequence (P08311 whole entry): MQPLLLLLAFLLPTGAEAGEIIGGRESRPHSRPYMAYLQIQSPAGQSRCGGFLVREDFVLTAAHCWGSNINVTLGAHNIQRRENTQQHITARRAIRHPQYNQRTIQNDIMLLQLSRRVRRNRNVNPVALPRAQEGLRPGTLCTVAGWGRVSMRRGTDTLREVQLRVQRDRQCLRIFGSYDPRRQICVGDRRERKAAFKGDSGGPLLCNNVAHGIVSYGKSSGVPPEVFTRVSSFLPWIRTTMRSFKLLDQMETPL

Canis familiaris [13] = experiment: pharmacokinetic parameter area under the curve (AUC) was reported in dog after intravenous administration; format: ADME, organism-based, Canis lupus familiaris; details: in vivo
Canis familiaris [14] = experiment: pharmacokinetic parameter area under the curve (AUC) was reported in dog after oral administration; format: ADME, organism-based, Canis lupus familiaris; details: in vivo
Serine protease 1 = Serine protease 1 (Homo sapiens, UniProt P07477); experiment: The compound was evaluated for its inhibitory activity against trypsin using selectivity assay
Chain of Serine protease 1 (P07477 whole entry): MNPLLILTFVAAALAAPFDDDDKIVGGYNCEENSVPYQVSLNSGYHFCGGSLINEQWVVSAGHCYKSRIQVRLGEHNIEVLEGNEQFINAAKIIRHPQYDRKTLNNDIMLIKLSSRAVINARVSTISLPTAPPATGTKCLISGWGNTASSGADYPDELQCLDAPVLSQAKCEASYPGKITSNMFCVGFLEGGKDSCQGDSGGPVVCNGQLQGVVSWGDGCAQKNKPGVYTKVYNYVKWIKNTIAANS

[15] = Pharmacokinetic parameter Cmax was reported after in dog oral administration; format: ADME, organism-based, Canis lupus familiaris; parameters: route oral; details: in vivo
[16] = pharmacokinetic parameter volume of distribution (Vd) was reported in rat after intravenous administration; format: ADME, organism-based; details: in vivo, read-out: Vd area; method in brief: as §2
Rattus norvegicus [17] = experiment: pharmacokinetic parameter area under the curve (AUC) was reported in rat after oral administration; format: ADME, organism-based; details: in vivo; method in brief: as §2
[18] = Pharmacokinetic parameter Tmax was reported in rat after intravenous administration; format: ADME, organism-based; details: in vivo; method in brief: as §2
Rattus norvegicus [19] = experiment: pharmacokinetic parameter area under the curve (AUC) was reported in rat after intravenous administration; format: ADME, organism-based; details: in vivo; method in brief: as §2
[20] = molecular target: T1, Neutrophil elastase (Homo sapiens); details: Canis lupus familiaris; Blood; 2 mg/kg
[21] = Oral bioavailability in rat; format: ADME, organism-based; details: in vivo; method in brief: as §2
[22] = molecular target: T1, Neutrophil elastase (Homo sapiens)
[23] = half life was reported in rat after oral administration; format: ADME, organism-based; details: in vivo; method in brief: as §2
[24] = half life was reported in dog after oral administration; format: ADME, organism-based, Canis lupus familiaris; details: in vivo
[25] = half life was reported in dog after intravenous administration; format: ADME, organism-based, Canis lupus familiaris; details: in vivo
[26] = Pharmacokinetic parameter Tmax was reported in dog after oral administration; format: ADME, organism-based, Canis lupus familiaris; details: in vivo
Chymotrypsinogen A = Chymotrypsinogen A (Bos taurus, UniProt P00766); experiment: The compound was evaluated for its inhibitory activity against Chymotrypsinogen using selectivity assay
Method in brief: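 Selectivity counter-screen against chymotrypsin, run essentially per an earlier published protocol; inhibitor preincubated with enzyme for 15 min before activity read-out.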

[27] = molecular target: T1, Neutrophil elastase (Homo sapiens); details: Canis lupus familiaris; Blood; 2 mg/kg; remark: listed apart in the source
[28] = Pharmacokinetic parameter Tmax was reported in dog after intravenous administration; format: ADME, organism-based, Canis lupus familiaris; details: in vivo

SMILES | clearance [1] | Vd [2] | half-life [3] | half-life [4] | Vd [5] | clearance [6] | Tmax [7] | inhibition [8] | bioavailability [9] | Vd [10] | Cmax [11] | half-life [12] | IC50 (Cathepsin G) | AUC (Canis familiaris [13]) | AUC (Canis familiaris [14]) | IC50 (Serine protease 1) | Cmax [15] | Vd [16] | AUC (Rattus norvegicus [17]) | Tmax [18] | also measured
CC(C)C1C(=O)N(S(C)(=O)=O)C2CCN(C(=O)c3csc(CN4CCCC4)n3)C12 (stereo unspecified) | 53 mL/min/kg | 4.8 L/kg | 60 min |  |  |  |  |  |  |  |  |  |  |  |  |  |  |  |  |  | 
CC(C)C1C(=O)N(S(C)(=O)=O)C2CCN(C(=O)/C=C/CN3CCCCC3)C12 (stereo unspecified) | 20 mL/min/kg | 3.3 L/kg | 120 min | 108 min | 2.7 L/kg | 19 mL/min/kg |  |  |  |  |  |  |  |  |  |  |  |  |  |  | 
CC(C)[C@@H]1C(=O)N(S(C)(=O)=O)[C@@H]2CCN(C(=O)c3ccc(CN(C)C(C)C)c(Br)c3)[C@H]21 | 176 mL/min/kg | 4.4 L/kg | 18 min |  |  |  |  |  |  |  |  |  |  |  |  |  |  |  |  |  | 
CCCN(C)Cc1ccc(C(=O)N2CCC3C2C(C(C)C)C(=O)N3S(C)(=O)=O)cc1 (stereo unspecified) | 134 mL/min/kg | 7.6 L/kg | 42 min | 12 min | 3.5 L/kg | 197 mL/min/kg |  |  |  |  |  |  |  |  |  |  |  |  |  |  | 
CC(C)[C@@H]1C(=O)N(S(C)(=O)=O)[C@@H]2CCN(C(=O)/C=C/CN3CCCCC3)[C@H]21.Cl |  |  |  |  |  |  | 30 min | 97% | 100% | 3.5 L/kg | 232 ng/mL | 66 min | > 100 µM | 405 ng·h/mL | 430 ng·h/mL | > 100 µM | 152 ng/mL | 7.5 L/kg | 263 ng·h/mL | 3 min | AUC (Rattus norvegicus [19]): 424 ng·h/mL; inhibition [20]: 100%; bioavailability [21]: 60%; k on [22]: 6630 M⁻¹ s⁻¹; half-life [23]: 48 min; half-life [24]: 96 min; half-life [25]: 90 min; Tmax [26]: 42 min
CC(C)[C@@H]1C(=O)N(S(C)(=O)=O)[C@@H]2CCN(C(=O)c3ccc(CCN4CCCCC4)cc3)[C@H]21 | 161 mL/min/kg | 6.6 L/kg | 30 min | 12 min | 3.8 L/kg | 220 mL/min/kg |  |  |  |  |  |  |  |  |  |  |  |  |  |  | 
CC(C)[C@@H]1C(=O)N(S(C)(=O)=O)[C@@H]2CCN(C(=O)c3cnc(CNC4CC4)cn3)[C@H]21.Cl |  |  |  |  |  |  | 15 min | 92% | 120% | 1.9 L/kg | 135 ng/mL | 18 min | > 100 µM | 220 ng·h/mL | 147 ng·h/mL | > 100 µM | 205 ng/mL | 5 L/kg | 64 ng·h/mL | 1.8 min | IC50 (Chymotrypsinogen A): 0.54 µM; inhibition [27]: 99%; AUC (Rattus norvegicus [19]): 148 ng·h/mL; bioavailability [21]: 43%; k on [22]: 252000 M⁻¹ s⁻¹; half-life [23]: 24 min; half-life [24]: 24 min; half-life [25]: 24 min; Tmax [26]: 15 min
CC(C)[C@@H]1C(=O)N(S(C)(=O)=O)[C@@H]2CCN(C(=O)c3coc(CN4CCCC4)n3)[C@H]21.Cl |  |  |  |  |  |  | 15 min | 100% | 100% | 3.4 L/kg | 147 ng/mL | 24 min | > 100 µM | 286 ng·h/mL | 308 ng·h/mL | > 100 µM | 138 ng/mL | 2.6 L/kg | 93 ng·h/mL | 1.8 min | Tmax [28]: 1.8 min; IC50 (Chymotrypsinogen A): 3 µM; inhibition [27]: 100%; AUC (Rattus norvegicus [19]): 392 ng·h/mL; bioavailability [21]: 24%; k on [22]: 30500 M⁻¹ s⁻¹; half-life [23]: 78 min; half-life [24]: 84 min; half-life [25]: 60 min; Tmax [26]: 30 min
CC(C)C1C(=O)N(S(C)(=O)=O)C2CCN(C(=O)c3ccc(CNC4CC4)cc3)C12 (stereo unspecified) | 97 mL/min/kg | 4.3 L/kg | 30 min | 30 min | 3.8 L/kg | 94 mL/min/kg |  |  |  |  |  |  |  |  |  |  |  |  |  |  | 
CC(C)[C@@H]1C(=O)N(S(C)(=O)=O)[C@@H]2CCN(C(=O)/C=C/CNC3CC3)[C@H]21 | 28 mL/min/kg | 2.5 L/kg | 60 min | 54 min | 2.9 L/kg | 40 mL/min/kg |  |  |  |  |  |  |  |  |  |  |  |  |  |  | 
CC(C)C1C(=O)N(S(C)(=O)=O)C2CCN(C(=O)c3ccc(CNC4CC4)nc3)C12 (stereo unspecified) | 46 mL/min/kg | 2.9 L/kg | 42 min |  |  |  |  |  |  |  |  |  |  |  |  |  |  |  |  |  | 
CC(C)[C@@H]1C(=O)N(S(C)(=O)=O)[C@@H]2CCN(C(=O)C3CN(CC(C)(C)C)C3)[C@H]21.Cl |  |  |  |  |  |  | 45 min | 92% | 90% | 3.5 L/kg | 142 ng/mL | 48 min | > 100 µM | 488 ng·h/mL | 417 ng·h/mL | > 100 µM | 130 ng/mL | 4.9 L/kg | 217 ng·h/mL | 1.8 min | IC50 (Chymotrypsinogen A): 31 µM; inhibition [27]: 99%; AUC (Rattus norvegicus [19]): 482 ng·h/mL; bioavailability [21]: 45%; k on [22]: 6310 M⁻¹ s⁻¹; half-life [23]: 72 min; half-life [24]: 126 min; half-life [25]: 108 min; Tmax [26]: 54 min
